Measured values from different studies.
Lines come from different studies, so protocols differ.
Target: Megakaryocyte-associated tyrosine-protein kinase (MATK, Homo sapiens, UniProt P42679)
Sequence (P42679 1-507, as in one of the studies): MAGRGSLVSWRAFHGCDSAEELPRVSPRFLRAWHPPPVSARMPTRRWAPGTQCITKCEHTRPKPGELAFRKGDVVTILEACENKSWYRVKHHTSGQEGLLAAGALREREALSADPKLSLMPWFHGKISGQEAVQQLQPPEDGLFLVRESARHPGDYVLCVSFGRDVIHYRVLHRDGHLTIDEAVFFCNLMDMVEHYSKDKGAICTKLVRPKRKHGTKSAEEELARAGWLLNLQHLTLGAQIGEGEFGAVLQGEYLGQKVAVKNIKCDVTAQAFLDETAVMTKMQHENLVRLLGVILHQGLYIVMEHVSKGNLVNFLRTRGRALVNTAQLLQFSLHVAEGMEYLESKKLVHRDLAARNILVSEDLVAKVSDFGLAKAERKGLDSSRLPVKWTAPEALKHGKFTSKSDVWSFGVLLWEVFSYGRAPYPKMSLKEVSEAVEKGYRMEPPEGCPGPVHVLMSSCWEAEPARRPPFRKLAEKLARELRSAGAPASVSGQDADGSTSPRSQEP

Compound | assay | conditions | measurement | value
CC(C)(O)[C@H]1CC[C@H](Nc2ccc3ncc(-c4cccc(C(F)(F)F)c4)n3n2)CC1 | enzyme activity, inhibitor | 1 µM | remaining activity | 102%
O=C(Nc1cnn(-c2csc(C(=O)NC3COC3)c2)c1)Nc1c(F)cccc1Cl | enzyme activity, inhibitor | 5 µM | remaining activity | 100%
O=C1Nc2ccc(Cl)cc2C1=Cc1cc(Cl)c(O)c(Cl)c1 | cell-free assay | 0.5 µM | remaining signal | 82.2%
CC1=C(C#N)C(c2ccc3c(c2)c(NC(=O)c2ccccc2C)nn3C)C(C#N)=C(C)N1 | cell-free assay, competition with immobilised ligand | 1 µM | remaining binding | 79%
COc1cc2ncnc(Nc3ccc(Oc4ccccc4)cc3C)c2cc1OC | enzyme activity, inhibitor | 1 µM | inhibition | 0%
O=c1nc(-c2ccccn2)sc2ccccc12 | binding, competition with immobilised ligand | 1 µM | remaining binding | 100%
CC(C)(C)c1nc(-c2cccc(NS(=O)(=O)c3c(F)cccc3F)c2F)c(-c2ccnc(N)n2)s1 | enzyme activity, inhibitor, radiometric | 1 µM | remaining activity | 90%
CCOCCn1cc(C(=O)Nc2ccc(-n3nc(-c4cccnc4)cc3C(F)(F)F)cn2)ccc1=O | cell-free assay, competition with immobilised ligand | 1 µM | remaining binding | 90%
c1nc2c(Nc3ccc4c(c3)OCCO4)nc(Nc3ccc4c(c3)OCCO4)nc2[nH]1 | enzyme activity, inhibitor | 10 µM | activity vs control | 49%
Cc1sc(C(=O)NC2COC2)cc1-n1cc(NC(=O)Nc2c(F)cccc2Cl)cn1 | enzyme activity, inhibitor | 10 µM | remaining activity | 97.8%
CNC(=O)c1cc(Oc2ccc(NC(=O)Nc3ccc(Cl)c(C(F)(F)F)c3)cc2)ccn1 | cell-free assay | 0.5 µM | remaining signal | 114%
CN(C)C(=O)Cn1cc(-c2nc([C@@](C)(c3ccc(-c4cnc(N)nc4)cc3)C3CC3)no2)cn1 | cell-free assay, competition with immobilised ligand | 1 µM | remaining binding | 77%
